Rows were chosen to be rich in hits. Some 4.6% of all compounds tested hit in one or more screens of this group.
STAT1 activator – STAT1 signaling activation; NIH 3T3 STAT1-luciferase reporter, IFN-gamma, luminescence; 100% = IFN-gamma alone, no compound; activation (% of control), % at 5.5 µM; 2.6% of 200,000 active;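 active means activation above the screen-wide mean activation plus 3 SD, cut at about 130% in these data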
NF-kB expr up – raises NF-kB expression in human neuronal cells | fold change at 12.5 µM | 1.6% of 190,000 active | NF-kB reporter expression; stronger effect = higher value; in the data active means fold change above about 3.3
p97 inhibitor – human p97 ATPase inhibition. recombinant p97 ATPase, Kinase-Glo ATP luminescence, 3 h. inhibition, % at 8 µM. 0.42% of 220,000 active. AID 1481; in the data active means inhibition above about 15%
APP 5'UTR act – APP 5'UTR luciferase reporter activation | SH-SY5Y APP 5'UTR luciferase reporter, luminescence; zero percent = DMSO vehicle wells | activation, % at 2 µM | 1% of 190,000 active | AID 1276;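 active means activation above a set limit, based on mean plus 3 SD of controls, cut at about 140% in these data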
MDM2 E3 inh – inhibitors of human Mdm2 E3 ubiquitin ligase; signal enhancement, % at 5 µM; AID 1230; cell-based MDM2 ubiquitination luciferase reporter, 2 h; 0 = plate control, 100 = twice control, blank-subtracted; 0.11% of 210,000 active;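 active means signal enhancement of 30% or more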;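 further: luminescence tracks abundance of the self-degrading MDM2-luciferase fusion protein; higher signal means inhibition of MDM2 E3 ligase activity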
Target sequence (Q00987 whole entry, looked up, the tested form may be a part): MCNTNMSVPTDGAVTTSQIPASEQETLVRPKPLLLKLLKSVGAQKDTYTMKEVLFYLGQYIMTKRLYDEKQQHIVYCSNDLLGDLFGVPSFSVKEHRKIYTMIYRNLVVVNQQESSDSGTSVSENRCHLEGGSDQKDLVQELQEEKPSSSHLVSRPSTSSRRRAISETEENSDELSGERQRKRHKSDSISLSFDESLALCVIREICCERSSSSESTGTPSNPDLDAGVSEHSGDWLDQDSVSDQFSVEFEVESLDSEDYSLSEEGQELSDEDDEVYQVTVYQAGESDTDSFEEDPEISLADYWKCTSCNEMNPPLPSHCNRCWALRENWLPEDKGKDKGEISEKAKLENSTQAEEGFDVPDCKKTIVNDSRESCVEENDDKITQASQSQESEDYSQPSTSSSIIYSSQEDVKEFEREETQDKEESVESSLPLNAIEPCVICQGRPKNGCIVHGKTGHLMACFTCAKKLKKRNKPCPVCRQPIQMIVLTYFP
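Assay system: stable mammalian line carrying autodegrading MDM2–luciferase fusion reporter; Input: 2000 cells in each well; Compound dosing: single-point 5 µM; Schedule: 2 h compound exposure at 37 °C; Signal: SteadyLite luciferase luminescence after 15 min room-temperature reagent incubation; Evaluation: % luminescence enhancement versus blank-corrected plate control mean; Benchmarks: plate controls and plate blanks.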
Wee1 stabilizer – inhibitors of human Wee1 degradation | P30291 | HeLa Luc-Wee1K328M stability, luciferase luminescence; 100% = proteasome inhibitor MG132 effect | reporter increase, % at 5 µM | 1.2% of 220,000 active | AID 1321;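 active means activation above the mean of all tested compounds plus 3 SD, set per screening run, cut at about 8.8% in these data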;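 further: cells exposed to compound for 20 h before luminescence read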
Wee1 stab conf – human Wee1 degradation inhibition, confirmation; shares compounds with Wee1 stabilizer; HeLa Luc-Wee1K328M degradation, luminescence; vehicle 0%, proteasome-blocked wells 100%; activation, % at 5 µM; 4% of 1,100 active; AID 1410; in the data active means activation above about 8.9%
Of the large screens only hits and unclear results are named; the others gave an inactive call (follow-up assays come after a bar, where shown).

O=S1(=O)N=C(Nc2ccc(N3CCOCC3)c(Cl)c2)c2ccccc21	STAT1 activator 146, Wee1 stabilizer 11 | Wee1 stab conf inactive
CCc1ccccc1NC(=O)CC1SCCNC1=O (centres undefined)	none
O=c1oc2ccccc2c(Nc2cccc3cccnc23)c1[N+](=O)[O-]	none
CCOC(=O)C(C)Oc1cccc2c(=O)n(CC(=O)Nc3cccc(OC)c3)ccc12 (centres undefined)	none
Cc1cc(S(=O)(=O)N2CCN=C2c2ccccc2)c(C)cc1Cl	none
COc1ccc(NC(=O)c2nn(C34CC5CC(CC(C5)C3)C4)cc2[N+](=O)[O-])cc1	Wee1 stabilizer 11 | Wee1 stab conf inactive
CC1(C)Cc2nc3sc4c(SCC(=O)NCc5ccccc5)ncnc4c3cc2CO1	STAT1 activator 128.7, NF-kB expr up 3.85, Wee1 stabilizer 13.5 | Wee1 stab conf inactive
Cc1ccc(/C=C/C(=O)Nc2ccc(Oc3ccccc3)cc2)o1	Wee1 stabilizer 15 | Wee1 stab conf inactive
COc1ccc(C(=O)Nc2cccc(C)c2)cc1	STAT1 activator 138, NF-kB expr up 6, APP 5'UTR act 142, Wee1 stabilizer 12 | Wee1 stab conf inactive
O=S(=O)(c1ccc(-c2ccon2)s1)N1CCN(c2ccncc2)CC1	none (no result: STAT1 activator, NF-kB expr up, APP 5'UTR act)
COc1ccc(C(=O)NCCC2=CCCCC2)cc1OC	none
CCOC(=O)C1=c2/c(=C/c3ccncc3)c(N)c(C(=O)OC)n2C(=O)C(c2ccncc2)S1 (centres undefined)	Wee1 stabilizer 19 | Wee1 stab conf inactive
OC(COCC(F)(F)C(F)(F)C(F)(F)C(F)F)Cn1c2ccccc2c2ccccc21 (centres undefined)	Wee1 stabilizer 11 | Wee1 stab conf inactive
CC(C)(C)OC(=O)C(Cl)(C(=O)OC(C)(C)C)c1ccc2nnnn2n1	Wee1 stabilizer 11 | Wee1 stab conf inactive
O=[N+]([O-])c1cccc(-n2cccc2/C=N/Nc2nc(N3CCCCC3)nc(N3CCCCC3)n2)c1	none
O=C(CSc1nnc(Cn2c(=O)sc3ccccc32)n1-c1ccccc1)N1CCCC1	none
CN1CCN(c2oc(Cc3cccc4ccccc34)nc2C#N)CC1	Wee1 stabilizer 13 (no result: STAT1 activator, NF-kB expr up, APP 5'UTR act) | Wee1 stab conf inactive
CCc1nnc(NC(=O)CCc2c[nH]c3ccccc23)s1	Wee1 stabilizer 15 | Wee1 stab conf inactive
COc1cc(N)cc(NC(=O)c2ccncc2)c1	none
O=[N+]([O-])c1cccc(N/N=C/c2cccc(O)c2O)c1	Wee1 stabilizer 11 | Wee1 stab conf inactive
CC(=O)N1CCN(CC(=O)Nc2ccc([N+](=O)[O-])cc2Br)CC1	none
O=C(O)c1cc(NN=Nc2ccc(Br)cc2)cc([N+](=O)[O-])c1	none (no result: STAT1 activator, NF-kB expr up, APP 5'UTR act)
O=C(Nc1cccc(Br)c1)c1ccc(OC2CSC2)cc1	APP 5'UTR act 149, Wee1 stabilizer 14 | Wee1 stab conf inactive
COc1cccc(NC(=O)COC(=O)CNS(=O)(=O)c2c(F)cccc2F)c1	none
CCOC(=O)CN(C(=O)COc1ccc2c(C)cc(=O)oc2c1)c1ccc(OCC)cc1	Wee1 stabilizer 13 (no result: NF-kB expr up, MDM2 E3 inh) | Wee1 stab conf inactive
COc1ccccc1CCc1nnc(CCC(=O)N(C)Cc2ccncc2C)o1	none
O=C1C(Nc2ccc(O)cc2)=C/C(=N/S(=O)(=O)c2cccs2)c2ccccc21	none
COC(=O)c1ccc(N/C(=N/S(=O)(=O)c2ccccc2)c2ccccc2)cc1	none
CN(C)C(=S)N=Nc1[nH]c2ccccc2c1O	STAT1 activator 176, Wee1 stabilizer 11 | Wee1 stab conf inactive
Nc1cc2c(cc1O)CCCC2	none
Cc1cc(C(=O)N/N=C/c2ccc[nH]2)no1	none
COc1cc(NC(=O)CCCl)cc(-n2cnnn2)c1	none
CCN(CC(=O)NCc1cccs1)c1ccc(S(=O)(=O)N2CCCC2)cn1	Wee1 stabilizer 14 | Wee1 stab conf inactive
CC(=O)c1ccc(NC(=S)Nc2cccc(Cl)c2C)cc1	none
O=C(Nc1nc2ccccc2[nH]1)c1cccs1	NF-kB expr up 3.8, APP 5'UTR act 166, Wee1 stabilizer 12 | Wee1 stab conf inactive
CCOC(=S)N/C(=N\S(=O)(=O)c1ccccc1)c1ccccc1	none
CN(C)CCCNc1oc(-c2ccccc2)nc1C#N	Wee1 stabilizer 14.0 | Wee1 stab conf inactive
Cn1c(=NC(=O)C2CCCCC2)sc2cc([N+](=O)[O-])ccc21	none
CCN(CC)c1ccc(/C=N/NC(=O)c2cnccn2)cc1	STAT1 activator 132.5, Wee1 stabilizer 15.4 | Wee1 stab conf 19.3
CN(C)S(=O)(=O)c1cccc(-c2nnc(SCCNCCO)n2-c2ccc(F)cc2)c1	none
C(=N\Nc1nc2ccccc2[nH]1)/c1ccc2c(c1)OCCO2	Wee1 stabilizer 11 (no result: STAT1 activator, NF-kB expr up, APP 5'UTR act) | Wee1 stab conf inactive
CCOC(=O)N1CCN(CCC(=O)Nc2cc([N+](=O)[O-])ccc2OC)CC1	none
O=C(Nc1ccc(CN2CCS(=O)(=O)CC2)cc1)c1ccc(Cl)cc1	Wee1 stabilizer 11 (no result: STAT1 activator, NF-kB expr up, APP 5'UTR act) | Wee1 stab conf inactive
O=C1N=C(N2CCCC2C(=O)O)S/C1=C\c1ccco1 (centres undefined)	Wee1 stabilizer 13 | Wee1 stab conf inactive
COc1ccc(C2N=C(c3ccccc3)C(C)(C)N2O)cc1 (centres undefined)	Wee1 stabilizer 31 | Wee1 stab conf inactive
COc1ccc2c(c1)c(CC(=O)Nc1cc(C)ccc1C)c(C)n2C(=O)c1ccc(Cl)cc1	Wee1 stabilizer 14 | Wee1 stab conf inactive
CCOC(=O)c1ccc(-n2nc(C(F)(F)F)c3c(C)cc(=O)oc32)cc1	none (no result: NF-kB expr up, MDM2 E3 inh)
COc1cccc(CC2(CO)CCN(Cc3ccc(NC(C)=O)cc3)CC2)c1	Wee1 stabilizer 22 | Wee1 stab conf inactive
Cc1ccc2c(CC(=O)N3CCc4ccccc43)coc2c1	STAT1 activator 138, Wee1 stabilizer 18 | Wee1 stab conf inactive
CN1C(=O)C2(C(C#N)=C(N)N(c3cc(Cl)cc(Cl)c3)C3=C2C(=O)CCC3)c2ccccc21 (centres undefined)	none
CC(C)=CC(=O)OCC(=O)Nc1cc(C)cc(C)c1	none
N#C/C(=C\c1cn[nH]c1-c1ccccc1Br)C(=O)O	Wee1 stabilizer 13 | Wee1 stab conf inactive
CN1CCN(C=Nc2nc3ccccc3nc2N2CCCC2)CC1	none
O=C(O)CSCC(=O)N1CCN(S(=O)(=O)c2cc(Cl)cc(Cl)c2)CC1	none (no result: STAT1 activator, NF-kB expr up, APP 5'UTR act)
COc1ccc2c(c1)CC/C(=C\c1ccc(OC)c(Cn3cccn3)c1)C2=O	none
CC(=O)Nc1ccc(N2CCCCC2)cc1	Wee1 stabilizer 12 | Wee1 stab conf inactive
COc1ccc(C(=O)Nc2ccc(C3(C#N)CCCC3)cc2)cc1	none
O=C(O)CC/C(=N\NC(=O)CNC(=O)c1ccc(F)cc1)c1ccccc1	none (no result: STAT1 activator, NF-kB expr up, APP 5'UTR act)
O=S(=O)(c1ccc(S(=O)(=O)N(Cc2ccco2)Cc2ccccc2Cl)cc1)N1CCCC1	Wee1 stabilizer 27 | Wee1 stab conf inactive
O=C(CSc1nc2ccccc2[nH]1)Nc1ccc(F)c(F)c1	none

Screening data deposited in PubChem by several laboratories.
